Data on 18 compounds can be found in ChEMBL document CHEMBL3091279, “Discovery and SAR studies of methionine-proline anilides as dengue virus NS2B-NS3 protease inhibitors” (Bioorg Med Chem Lett, 2013).

Structures can show the parent of a compound that is named as a salt. The source made the active and inactive calls. The calls are words filed in the database; no cut-off is given here. Non-standard residues stand in square brackets, D forms with d. Residues, ends and D or L forms follow the SMILES beside them. *: point of attachment. Pbf = Cc1c(C)c(S(=O)(=O)*)c(C)c2c1OC(C)(C)C2; Met(O2) = CS(=O)(=O)CC[C@H](N)C(=O)O; Met(O) = CS(=O)CC[C@H](N)C(=O)O; pNA = O=[N+]([O-])c1ccc(N*)cc1; Boc = CC(C)(C)OC(=O)*; NHBn = c1ccc(CN*)cc1; Tfa = O=C(C(F)(F)F)*; NHPh = c1ccc(N*)cc1

In one experiment the test system is dengue virus type 2. The experiment can be described thus: Inhibition of Dengue virus serotype 2 NS2B-NS3 protease using benzoyl-Nle-Lys-Arg-Arg-AMC as substrate assessed as remaining activity at 200 uM incubated for 3 mins followed by substrate addition by fluorescence spectrophotometric analysis relative to control. In short, it runs like this:
(§1)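 DENV2 NS2B-NS3 protease expressed from a plasmid. Enzyme preincubated with inhibitor 3 min, then Bz-Nle-Lys-Arg-Arg-AMC (33 or 66 µM) added. Remaining activity read by fluorescence, ex 356/em 438 nm. Triplicate averages. Ki from Dixon plot (1/v vs inhibitor) at the two substrate levels.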
For `CSCC[C@H](N)C(=O)N1CCC[C@H]1C(=O)NCc1ccc([N+](=O)[O-])cc1`, the Activity amounted to 36%. On the same count and under the same terms, the result for `CC(C)(C)OC(=O)N[C@@H](Cc1ccccc1)C(=O)N1CCC[C@H]1C(=O)Nc1ccc([N+](=O)[O-])cc1` (Boc-Phe-Pro-pNA) reads 25%; that for `CSCC[C@H](N)C(=O)N1CCC[C@H]1C(=O)Nc1ccccc1` (H-Met-Pro-NHPh), 60%; that for `N[C@@H](Cc1ccccc1)C(=O)N1CCC[C@H]1C(=O)Nc1ccc([N+](=O)[O-])cc1` (H-Phe-Pro-pNA), 31%.

Another experiment concerns dengue virus type 2. The experiment can be described thus: Inhibition of Dengue virus serotype 2 NS2B-NS3 protease using benzoyl-Nle-Lys-Arg-Arg-AMC as substrate assessed as remaining activity at 20 uM incubated for 3 mins followed by substrate addition by fluorescence spectrophotometric analysis relative to control. An outline of the steps: as §1
For `COc1ccc(CN[C@@H](CCSC)C(=O)N2CCC[C@H]2C(=O)Nc2ccc([N+](=O)[O-])cc2)cc1`, the Activity worked out at 90%. Still for that read-out and setting: the result for `CSCC[C@H](N)C(=O)N1CCC[C@@H]1C(=O)Nc1ccc([N+](=O)[O-])cc1` reads 71%.

With `CSCC[C@H](N)C(=O)N1CCC[C@H]1C(=O)Nc1cccc([N+](=O)[O-])c1`, the Activity is 37%. Same read-out and setting: to `CSCC[C@H](N)C(=O)N1CCC[C@H]1C(=O)Nc1ccccc1[N+](=O)[O-]` belongs 96%; to `CSCC[C@H](NCc1ccc([N+](=O)[O-])cc1)C(=O)N1CCC[C@H]1C(=O)Nc1ccc([N+](=O)[O-])cc1`, 38%. Consider `Cc1c(C)c(S(=O)(=O)NC(=N)NCCC[C@H](NC(=O)OC(C)(C)C)C(=O)N2CCC[C@H]2C(=O)Nc2ccc([N+](=O)[O-])cc2)c(C)c2c1OC(C)(C)C2` (Boc-Arg(Pbf)-Pro-pNA), for which the Activity stood at 90%. Same read-out and setting: to `Cc1c(C)c(S(=O)(=O)NC(=N)NCCC[C@H](N)C(=O)N2CCC[C@H]2C(=O)Nc2ccc([N+](=O)[O-])cc2)c(C)c2c1OC(C)(C)C2` (H-Arg(Pbf)-Pro-pNA) belongs 106%.

As for `N=C(N)NCCC[C@H](N)C(=O)N1CCC[C@H]1C(=O)Nc1ccc([N+](=O)[O-])cc1` (H-Arg-Pro-pNA), the Activity was 93%.

As for `CS(=O)(=O)CC[C@H](N)C(=O)N1CCC[C@H]1C(=O)Nc1ccc([N+](=O)[O-])cc1` (H-[Met(O2)]-Pro-pNA), the Activity was found to be 103%.

Regarding `C[S+]([O-])CC[C@H](N)C(=O)N1CCC[C@H]1C(=O)Nc1ccc([N+](=O)[O-])cc1` (stereo partly specified) (H-[Met(O)]-Pro-pNA), the Activity amounted to 99%.

Another experiment concerns dengue virus type 2. The experiment can be described thus: Inhibition of Dengue virus serotype 2 NS2B-NS3 protease using benzoyl-Nle-Lys-Arg-Arg-AMC as substrate assessed as remaining activity at 15 uM incubated for 3 mins followed by substrate addition by fluorescence spectrophotometric analysis relative to control. In short, it runs like this: as §1
For `CSCC[C@H](N)C(=O)N1CCC[C@H]1C(=O)Nc1ccc([N+](=O)[O-])cc1`, the Activity stood at 31%. On the same count and under the same terms, the result for `CSCC[C@H](NC(=O)OC(C)(C)C)C(=O)N1CCC[C@H]1C(=O)Nc1ccc([N+](=O)[O-])cc1` (Boc-Met-Pro-pNA) reads 45%; that for `CSCC[C@H](N)C(=O)N1CCC[C@H]1C(=O)NCc1ccccc1` (H-Met-Pro-NHBn), 58%; that for `CSCC[C@H](NC(=O)C(F)(F)F)C(=O)N1CCC[C@H]1C(=O)Nc1ccc([N+](=O)[O-])cc1` (Tfa-Met-Pro-pNA), 54%.

A further experiment deals with dengue virus type 2. The experiment in a line: Inhibition of Dengue virus serotype 2 NS2B-NS3 protease using benzoyl-Nle-Lys-Arg-Arg-AMC as substrate assessed as fluorescence changes after 0.2 to 1 min by fluorescence spectrophotometric analysis. An outline of the steps:
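Fluorescence interference check. Fluorescence change over time followed in three parallel runs at 37 °C in pH 9.0 Tris buffer: NS2B-NS3 with inhibitor, NS2B-NS3 with Bz-Nle-Lys-Arg-Arg-AMC, and NS2B-NS3 with substrate plus inhibitor. Read at ex 356/em 438 nm.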
As to `CSCC[C@H](NC(=O)OC(C)(C)C)C(=O)N1CCC[C@H]1C(=O)Nc1ccc([N+](=O)[O-])cc1` (Boc-Met-Pro-pNA), the inhibition entry was “Active”.

System in the next experiment: not listed separately
The experiment can be described thus: Competitive inhibition of Dengue virus serotype 2 NS2B-NS3 protease using benzoyl-Nle-Lys-Arg-Arg-AMC as substrate by Dixon plot analysis. Also noted: species or system dengue virus type 2. An outline of the steps:
as §1
As usually defined, the Ki is the dissociation constant of the complex between target and ligand, obtained from inhibition or displacement. Read a low Ki as tighter binding. The compound `CSCC[C@H](N)C(=O)N1CCC[C@H]1C(=O)Nc1ccc([N+](=O)[O-])cc1` showed a Ki of 4.9 µM. For the compound `CSCC[C@H](NC(=O)OC(C)(C)C)C(=O)N1CCC[C@H]1C(=O)Nc1ccc([N+](=O)[O-])cc1` (Boc-Met-Pro-pNA), affinity was put at a Ki of 10.5 µM. This Ki is about 2.1-fold higher than that of the compound before.
